Measured values taken from ChEMBL document CHEMBL1134765, “Synthesis of 4-alkoxy-2-phenylquinoline derivatives as potent antiplatelet agents” (Bioorg Med Chem Lett, 2001).

What was measured:
Type in all cases: functional
Homo sapiens [1] = species on record: Homo sapiens; experiment: In vitro inhibitory activity of compound 0.5 (ug/ml) on platelet aggregation induced by collagen
Summary of the method: (§1)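 Platelets were preincubated with test sample or 0.5% DMSO vehicle at 37 °C for 1 min. Aggregation was then triggered by one inducer: thrombin 0.1 U/mL, arachidonic acid 100, collagen 10, or PAF 2 ng/mL. Read-out was percent aggregation, reported as mean±SE with n=3–6.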

Homo sapiens [2] = species on record: Homo sapiens; experiment: In vitro inhibitory activity of control on platelet aggregation induced by thrombin; summary of the method: as §1
Homo sapiens [3] = species on record: Homo sapiens; experiment: In vitro inhibitory activity of compound 5 (ug/ml) on platelet aggregation induced by AA; summary of the method: as §1
Homo sapiens [4] = species on record: Homo sapiens; experiment: In vitro inhibitory activity of compound 100 (ug/ml) on platelet aggregation induced by collagen; summary of the method: as §1
Homo sapiens [5] = species on record: Homo sapiens; experiment: In vitro inhibitory activity of compound 1 (ug/ml) on platelet aggregation induced by AA; summary of the method: as §1
Homo sapiens [6] = species on record: Homo sapiens; experiment: In vitro inhibitory activity of compound 10 (ug/ml) on platelet aggregation induced by collagen; summary of the method: as §1
Homo sapiens [7] = species on record: Homo sapiens; experiment: In vitro inhibitory activity of compound 5 (ug/ml) on platelet aggregation induced by collagen; summary of the method: as §1
Homo sapiens [8] = species on record: Homo sapiens; experiment: In vitro inhibitory activity of control on platelet aggregation induced by PAF; summary of the method: as §1
Homo sapiens [9] = species on record: Homo sapiens; experiment: In vitro inhibitory activity on platelet aggregation induced by arachidonic acid (AA)
Summary of the method: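 Platelets were preincubated 1 min at 37 °C with test sample or 0.5% DMSO. Aggregation was then triggered with arachidonic acid 100. Aspirin and indomethacin served as positive controls.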

Homo sapiens [10] = species on record: Homo sapiens; experiment: In vitro inhibitory activity of compound 0.2 (ug/ml) on platelet aggregation induced by collagen; summary of the method: as §1
Homo sapiens [11] = species on record: Homo sapiens; experiment: In vitro inhibitory activity of control on platelet aggregation induced by collagen; summary of the method: as §1
Homo sapiens [12] = species on record: Homo sapiens; experiment: In vitro inhibitory activity of control on platelet aggregation induced by AA; summary of the method: as §1
Homo sapiens [13] = species on record: Homo sapiens; experiment: In vitro inhibitory activity of compound 100 (ug/ml) on platelet aggregation induced by AA; summary of the method: as §1
Homo sapiens [14] = species on record: Homo sapiens; experiment: In vitro inhibitory activity of compound on platelet aggregation induced by collagen; summary of the method: as §1
Homo sapiens [15] = species on record: Homo sapiens; experiment: In vitro inhibitory activity of compound 0.2 (ug/ml) on platelet aggregation induced by AA; summary of the method: as §1
Homo sapiens [16] = species on record: Homo sapiens; experiment: In vitro inhibitory activity of compound 2 (ug/ml) on platelet aggregation induced by AA; summary of the method: as §1
Homo sapiens [17] = species on record: Homo sapiens; experiment: In vitro inhibitory activity of compound 100 (ug/ml) on platelet aggregation induced by thrombin; summary of the method: as §1
Homo sapiens [18] = species on record: Homo sapiens; experiment: In vitro inhibitory activity of compound 1 (ug/ml) on platelet aggregation induced by collagen; summary of the method: as §1
Homo sapiens [19] = species on record: Homo sapiens; experiment: In vitro inhibitory activity of compound 100 (ug/ml) on platelet aggregation induced by PAF; summary of the method: as §1
Homo sapiens [20] = species on record: Homo sapiens; experiment: In vitro inhibitory activity of compound 0.1 (ug/ml) on platelet aggregation induced by collagen; summary of the method: as §1
Homo sapiens [21] = species on record: Homo sapiens; experiment: In vitro inhibitory activity of compound 0.5 (ug/ml) on platelet aggregation induced by AA; summary of the method: as §1
Homo sapiens [22] = species on record: Homo sapiens; experiment: In vitro inhibitory activity of compound 2 (ug/ml) on platelet aggregation induced by collagen; summary of the method: as §1
Homo sapiens [23] = species on record: Homo sapiens; experiment: In vitro inhibitory activity of compound 50 (ug/ml) on platelet aggregation induced by PAF; summary of the method: as §1
Homo sapiens [24] = species on record: Homo sapiens; experiment: In vitro inhibitory activity of compound 20 (ug/ml) on platelet aggregation induced by PAF; summary of the method: as §1
Homo sapiens [25] = species on record: Homo sapiens; experiment: In vitro inhibitory activity of compound 0.1 (ug/ml) on platelet aggregation induced by AA; summary of the method: as §1
Homo sapiens [26] = species on record: Homo sapiens; experiment: Potent antiplatelet activity was evaluated

`CCOc1cc(-c2ccccc2)nc2ccccc12` gave an Aggregation (Homo sapiens [1]) of 43.5%, an Aggregation (Homo sapiens [2]) of 92.5% and an Aggregation (Homo sapiens [3]) of 0%. It also gave an Aggregation (Homo sapiens [4]) of 0%, an Aggregation (Homo sapiens [5]) of 4.3% and an Aggregation (Homo sapiens [6]) of 5.9%. It also gave an Aggregation (Homo sapiens [7]) of 15.9%, an Aggregation (Homo sapiens [8]) of 92% and an IC50 (Homo sapiens [9]) of 2.01 µM. The Aggregation (Homo sapiens [10]) was 78.5%, the Aggregation (Homo sapiens [11]) was 89.2% and the Aggregation (Homo sapiens [12]) was 90.9%. For the same compound, the Aggregation (Homo sapiens [13]) was 0%, the IC50 (Homo sapiens [14]) was 3.61 µM and the Aggregation (Homo sapiens [15]) was 86.4%. For the same compound, the Aggregation (Homo sapiens [16]) was 1.7%, the Aggregation (Homo sapiens [17]) was 80% and the Aggregation (Homo sapiens [18]) was 36.3%. The Aggregation (Homo sapiens [19]) was 63.8%, the Aggregation (Homo sapiens [20]) was 85.9% and the Aggregation (Homo sapiens [21]) was 23.1%. The Aggregation (Homo sapiens [22]) was 28.4%.
`COc1cc(-c2ccccc2)nc2ccccc12` was tested, and the Aggregation (Homo sapiens [23]) was 65.8%, the Aggregation (Homo sapiens [2]) was 92.5% and the Aggregation (Homo sapiens [4]) was 0%. It also gave an Aggregation (Homo sapiens [5]) of 9.3%, an Aggregation (Homo sapiens [24]) of 87.2% and an Aggregation (Homo sapiens [7]) of 0%. For the same compound, the Aggregation (Homo sapiens [8]) was 92%, the IC50 (Homo sapiens [9]) was 2.13 µM and the Aggregation (Homo sapiens [11]) was 89.2%. For the same compound, the Aggregation (Homo sapiens [12]) was 90.9%, the Aggregation (Homo sapiens [25]) was 90.8% and the Aggregation (Homo sapiens [13]) was 0%. The IC50 (Homo sapiens [14]) was 1.7 µM, the Aggregation (Homo sapiens [15]) was 86% and the Aggregation (Homo sapiens [16]) was 0%. For the same compound, the Aggregation (Homo sapiens [17]) was 56.8%, the Aggregation (Homo sapiens [18]) was 18.5% and the Aggregation (Homo sapiens [19]) was 0%. The Aggregation (Homo sapiens [21]) was 53.4% and the Aggregation (Homo sapiens [22]) was 9.4%.
Work on `CCOC(=O)CCCOc1cc(-c2ccccc2)nc2cccc(CC)c12` yielded an IC50 (Homo sapiens [9]) of 1.54 µM.
`CCOC(=O)CCCCOc1cc(-c2ccccc2)nc2cccc(CC)c12` was tested, and the IC50 (Homo sapiens [9]) was 0.53 µM.
Work on `CCc1cccc2nc(-c3ccccc3)cc(O)c12` yielded an IC50 (Homo sapiens [26]) of 0.15 µM.
Work on `CCc1cccc2nc(-c3ccccc3)cc(OC)c12` yielded an IC50 (Homo sapiens [9]) of 0.08 µM.
`O=C(O)COc1cc(-c2ccccc2)nc2ccccc12` was tested, and the IC50 (Homo sapiens [9]) was 35.6 µM.
For `CCOc1cc(-c2ccccc2)nc2cc(CC)ccc12`, the IC50 (Homo sapiens [9]) was 3.97 µM.
With `CCNC(=O)COc1cc(-c2ccccc2)nc2cccc(CC)c12` the IC50 (Homo sapiens [9]) was 0.6 µM.
`CCc1cccc2c1c(=O)cc(-c1ccccc1)n2C` was tested, and the IC50 (Homo sapiens [9]) was 30 µM.
`CCOC(=O)COc1cc(-c2ccccc2)nc2ccccc12` was tested, and the IC50 (Homo sapiens [9]) was 13.9 µM.
In the case of `CCOC(=O)COc1cc(-c2ccccc2)nc2cccc(CC)c12`, the IC50 (Homo sapiens [9]) is reported as 0.78 µM.
For `CCOc1cc(-c2ccccc2)nc2cccc(CC)c12`, the IC50 (Homo sapiens [9]) was 0.14 µM.
`CCc1cccc2nc(-c3ccccc3)cc(OCC(=O)NC)c12` gave an IC50 (Homo sapiens [9]) of 1.88 µM.
`CC(=O)Oc1ccccc1C(=O)O` [ASPIRIN] was tested, and the IC50 (Homo sapiens [9]) was 20 µM.
`COc1ccc2c(c1)c(CC(=O)O)c(C)n2C(=O)c1ccc(Cl)cc1` [INDOMETHACIN] showed an IC50 (Homo sapiens [9]) of 0.25 µM.
